Assays:
Mus musculus [1] = assay: Acute toxicity in mouse assessed as effect on lung morphology at 125 mg/kg, po administered via gavage measured after 24 hrs and followed up to 7 days by histopathological analysis; type: organism-based; conditions: in vivo
In short: (§1)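 Male mice (25-30 g), six per group, fasted overnight and weighed before dosing. Compound suspended in aqueous 1% gum acacia and given by oral gavage in ascending doses of 25, 50, 75, 100 and 125 mg/kg/day (groups I-V). Vehicle group received gum acacia at up to 1 mL/100 g. Mortality recorded at 24 h and followed for seven days. Spleen, lung, liver and kidney examined.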

Mus musculus [2] = assay: Acute toxicity in mouse assessed as effect on body weight at 25 to 125 mg/kg/day, po administered via gavage measured during 3 days post dose; type: organism-based; conditions: in vivo, 72 h; in short: as §1
[3] = Selectivity index, ratio of CC50 African green monkey Vero cells to IC50 for promastigote form of Leishmania major; type: toxicity; conditions: Vero cells versus Leishmania major promastigotes, read-out: Ratio CC50/IC50
In short: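 Selectivity index calculated as Vero CC50 (72 h crystal violet) divided by promastigote IC50.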

Mus musculus [4] = assay: Acute toxicity in mouse assessed as effect on kidney morphology at 125 mg/kg, po administered via gavage measured after 24 hrs and followed up to 7 days by histopathological analysis; type: organism-based; conditions: in vivo; in short: as §1
Mus musculus [5] = assay: Acute toxicity in mouse assessed as induction of death at 25 to 125 mg/kg/day, po administered via gavage measured during 3 days post dose; type: organism-based; conditions: in vivo, 72 h; in short: as §1
Mus musculus [6] = assay: Acute toxicity in mouse assessed as effect on liver morphology at 125 mg/kg, po administered via gavage measured after 24 hrs and followed up to 7 days by histopathological analysis; type: organism-based; conditions: in vivo; in short: as §1
Leishmania major [7] = assay: Antileishmanial activity against axenic amastigote form of Leishmania major assessed as parasite growth inhibition after 72 hrs by resazurin dye based assay; type: functional, organism-based
In short: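 Axenic L. major amastigotes, generated in RPMI-1640 with 10% heat-inactivated FCS, penicillin/streptomycin and L-glutamine, seeded at 2 x 10³ cells/ml onto serially diluted compound (0.04-10 final). Held at 31°C, 5% CO₂, humidified, for 72 h. Resazurin added at 68 h and read at 72 h (ex 530/em 590 nm). IC50 from sigmoidal dose-response curves; mean ± SEM, triplicate experiments in duplicate.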

Mus musculus [8] = assay: Acute toxicity in mouse assessed as effect on kidney morphology at 75 mg/kg, ip measured up to 7 days by histopathological analysis; type: organism-based; conditions: in vivo, 168 h
In short: (§2)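 Groups of six mice dosed by intraperitoneal injection at 5, 10, 25, 50 and 75 mg/kg, with propylene glycol as vehicle and control. Spleen, lung, liver and kidney taken from the 75 mg/kg animals and examined for texture.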

Leishmania major [9] = assay: Potency index, ratio of miltefosine IC50 to compound IC50 for antileishmanial activity axenic amastigote form of Leishmania major; type: functional
Leishmania major [10] = assay: Antileishmanial activity against Leishmania major assessed as parasite survival at 0.25 uM after 48 hrs in presence of 20 uM folinic acid relative to control; type: functional
In short: (§3)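 L. major promastigotes in log phase (10⁶ parasites) pre-incubated with folic or folinic acid (20 or 100 µM), washed, resuspended in PBS for 1 h at room temperature, then returned to culture medium in 24-well plates. Compounds added at the fixed concentration, with trimethoprim at 100 µM. Incubated 48 h; living parasites counted per mL against untreated control wells.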

Leishmania major [11] = assay: Antileishmanial activity against promastigote form of Leishmania major assessed as parasite growth inhibition after 48 hrs by alamar blue assay; type: functional, organism-based
Mus musculus [12] = assay: Acute toxicity in mouse assessed as effect on survival up to 75 mg/kg dosed via parenteral route measured up to 7 days; type: organism-based; conditions: in vivo, 168 h; in short: as §2
[13] = Cytotoxicity against African green monkey Vero cells assessed as reduction in cell viability after 72 hrs by crystal violet staining based assay; conditions: chlorocebus sabaeus
In short: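 Vero cells seeded at 1×10^5 cells/well in MEM with 5% heat-inactivated FBS. Viability by crystal violet staining; CC50 from concentration-response. At least 3 separate experiments, each in duplicate.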

Mus musculus [14] = assay: Acute toxicity in mouse assessed as effect on lung morphology at 75 mg/kg, ip measured up to 7 days by histopathological analysis; type: organism-based; conditions: in vivo, 168 h; in short: as §2
Mus musculus [15] = assay: Acute toxicity in mouse assessed as effect on spleen morphology at 125 mg/kg, po administered via gavage measured after 24 hrs and followed up to 7 days by histopathological analysis; type: organism-based; conditions: in vivo; in short: as §1
Mus musculus [16] = assay: Acute toxicity in mouse up to 125 mg/kg/day, po administered via gavage measured after 24 hrs and followed up to 7 days; type: organism-based; conditions: in vivo; in short: as §1
Leishmania major [17] = assay: Antileishmanial activity against Leishmania major assessed as parasite survival at 0.25 uM after 48 hrs in presence of 100 uM folic acid relative to control; type: functional; in short: as §3
Leishmania major [18] = assay: Antileishmanial activity against Leishmania major assessed as parasite survival at 0.25 uM after 48 hrs relative to control; type: functional; in short: as §3
Mus musculus [19] = assay: Acute toxicity in mouse assessed as effect on liver morphology at 75 mg/kg, ip measured up to 7 days by histopathological analysis; type: organism-based; conditions: in vivo, 168 h; in short: as §2
Mus musculus [20] = assay: Acute toxicity in mouse assessed as effect on spleen morphology at 75 mg/kg, ip measured up to 7 days by histopathological analysis; type: organism-based; conditions: in vivo, 168 h; in short: as §2
Leishmania major [21] = assay: Antileishmanial activity against Leishmania major assessed as parasite survival at 0.25 uM after 48 hrs in presence of 100 uM folinic acid relative to control; type: functional; in short: as §3
Leishmania major [22] = assay: Antileishmanial activity against Leishmania major assessed as parasite survival at 0.25 uM after 48 hrs in presence of 20 uM folic acid relative to control; type: functional; in short: as §3
Leishmania major [23] = assay: Antileishmanial activity against Leishmania major assessed as parasite survival at 0.16 uM after 48 hrs in presence of 100 uM folic acid relative to control; type: functional; in short: as §3
Leishmania major [24] = assay: Potency index, ratio of miltefosine IC50 to compound IC50 for antileishmanial activity promastigote form of Leishmania major; type: functional
Leishmania major [25] = assay: Antileishmanial activity against Leishmania major assessed as parasite survival at 0.16 uM after 48 hrs relative to control; type: functional; in short: as §3
Leishmania major [26] = assay: Antileishmanial activity against Leishmania major assessed as parasite survival at 0.16 uM after 48 hrs in presence of 20 uM folinic acid relative to control; type: functional; in short: as §3
Leishmania major [27] = assay: Antileishmanial activity against Leishmania major assessed as parasite survival at 0.16 uM after 48 hrs in presence of 100 uM folinic acid relative to control; type: functional; in short: as §3
Leishmania major [28] = assay: Antileishmanial activity against Leishmania major assessed as parasite survival at 0.16 uM after 48 hrs in presence of 20 uM folic acid relative to control; type: functional; in short: as §3

C#CCOc1ccc(/C=N/NC(N)=S)cc1OC
Activity (Mus musculus [1]): Non-Toxic | Activity (Mus musculus [2]): Non-Toxic | selectivity ratio [3]: 3640 | Activity (Mus musculus [4]): Non-Toxic | Activity (Mus musculus [5]): Non-Toxic | Activity (Mus musculus [6]): Non-Toxic | IC50 (Leishmania major [7]): 1.4 µM | Activity (Mus musculus [8]): Non-Toxic | Ratio IC50 (Leishmania major [9]): 6 | Activity (Leishmania major [10]): 90% | IC50 (Leishmania major [11]): 0.227 µM | Activity (Mus musculus [12]): Non-Toxic | CC50 at 72 h [13]: 828 µM | Activity (Mus musculus [14]): Non-Toxic | Activity (Mus musculus [15]): Non-Toxic | Activity (Mus musculus [16]): Non-Toxic | Activity (Leishmania major [17]): 97% | Activity (Leishmania major [18]): 25% | Activity (Mus musculus [19]): Non-Toxic | Activity (Mus musculus [20]): Non-Toxic | Activity (Leishmania major [21]): 98% | Activity (Leishmania major [22]): 89%

COc1cc(/C=N\NC(N)=S)ccc1OCc1cn(CC(=O)c2ccc(Br)cc2)nn1
IC50 (Leishmania major [7]): 5.1 µM | IC50 (Leishmania major [11]): 3.97 µM

COc1cc(/C=N/NC(N)=S)ccc1OCc1cn(CC(=O)c2ccc(C)cc2)nn1
IC50 (Leishmania major [7]): 4.97 µM | IC50 (Leishmania major [11]): 4.82 µM

COc1ccc(/C=N\NC(N)=S)cc1OCc1cn(CC(=O)c2ccc(Cl)cc2)nn1
IC50 (Leishmania major [7]): 1.69 µM | Ratio IC50 (Leishmania major [9]): 5 | IC50 (Leishmania major [11]): 0.798 µM

COc1cc(/C=N\NC(N)=S)ccc1OCc1cn(CC(=O)c2ccc(Cl)cc2)nn1
IC50 (Leishmania major [7]): 5.4 µM | IC50 (Leishmania major [11]): 4.76 µM

COc1ccc(/C=N/NC(N)=S)cc1OCc1cn(-c2ccc(S(N)(=O)=O)cc2)nn1
IC50 (Leishmania major [7]): 4.35 µM | IC50 (Leishmania major [11]): 4.38 µM

C/C(=N/NC(N)=S)c1ccc(OCc2cn(CC(=O)c3ccc(Br)cc3)nn2)cc1
Activity (Mus musculus [1]): Non-Toxic | Activity (Leishmania major [23]): 99% | Activity (Mus musculus [2]): Non-Toxic | selectivity ratio [3]: 3630 | Activity (Mus musculus [4]): Non-Toxic | Activity (Mus musculus [5]): Non-Toxic | Activity (Mus musculus [6]): Non-Toxic | Ratio IC50 (Leishmania major [24]): 55.6 | IC50 (Leishmania major [7]): 1 µM | Activity (Mus musculus [8]): Non-Toxic | Ratio IC50 (Leishmania major [9]): 8 | Activity (Leishmania major [25]): 23% | IC50 (Leishmania major [11]): 0.14 µM | Activity (Mus musculus [12]): Non-Toxic | Activity (Leishmania major [26]): 90% | CC50 at 72 h [13]: 509 µM | Activity (Mus musculus [14]): Non-Toxic | Activity (Mus musculus [15]): Non-Toxic | Activity (Mus musculus [16]): Non-Toxic | Activity (Mus musculus [19]): Non-Toxic | Activity (Leishmania major [27]): 99% | Activity (Mus musculus [20]): Non-Toxic | Activity (Leishmania major [28]): 91%

COc1ccc(/C=N/NC(N)=S)cc1OCc1cn(CC(=O)c2ccc(F)cc2)nn1
IC50 (Leishmania major [7]): 4.83 µM | IC50 (Leishmania major [11]): 2.52 µM

C/C(=N/NC(N)=S)c1ccc(OCc2cn(-c3ccc(C(=O)O)cc3)nn2)cc1
IC50 (Leishmania major [7]): 6.04 µM | IC50 (Leishmania major [11]): 7.41 µM

COc1cc(/C=N/NC(N)=S)ccc1OCc1cn(CC(=O)c2ccc(F)cc2)nn1
IC50 (Leishmania major [7]): 6.46 µM | IC50 (Leishmania major [11]): 6.93 µM

COc1ccc(/C=N\NC(N)=S)cc1OCc1cn(CC(=O)c2ccccc2)nn1
IC50 (Leishmania major [7]): 4.38 µM | IC50 (Leishmania major [11]): 4.4 µM

COc1ccc(/C=N/NC(N)=S)cc1OCc1cn(CC(=O)c2ccc(C)cc2)nn1
IC50 (Leishmania major [7]): 2.18 µM | Ratio IC50 (Leishmania major [9]): 4 | IC50 (Leishmania major [11]): 0.99 µM

COc1cc(/C=N/NC(N)=S)ccc1OCc1cn(-c2ccc(C(=O)O)cc2)nn1
IC50 (Leishmania major [7]): 5.6 µM | IC50 (Leishmania major [11]): 5.74 µM

COc1ccc(/C=N/NC(N)=S)cc1OCc1cn(-c2ccc(C(=O)O)cc2)nn1
IC50 (Leishmania major [7]): 4.78 µM | IC50 (Leishmania major [11]): 5 µM

COc1ccc(/C=N\NC(N)=S)cc1OCc1cn(CC(=O)c2ccc(Br)cc2)nn1
IC50 (Leishmania major [7]): 4.48 µM | IC50 (Leishmania major [11]): 5.69 µM

COc1cc(/C=N\NC(N)=S)ccc1OCc1cn(CC(=O)c2ccccc2)nn1
IC50 (Leishmania major [7]): 5.39 µM | IC50 (Leishmania major [11]): 4.87 µM

C/C(=N/NC(N)=S)c1ccc(OCc2cn(-c3ccc(S(N)(=O)=O)cc3)nn2)cc1
IC50 (Leishmania major [7]): 8.26 µM | IC50 (Leishmania major [11]): 6.79 µM

CCCCCCCCCCCCCCCCOP(=O)([O-])OCC[N+](C)(C)C [MILTEFOSINE]
IC50 (Leishmania major [7]): 8.09 µM

From ChEMBL document CHEMBL4152215, “Anti-leishmanial click modifiable thiosemicarbazones: Design, synthesis, biological evaluation and in silico studies” (Eur J Med Chem, 2018)
